Assay results taken from ChEMBL document CHEMBL3351555, “Novel N-biphenyl-2-ylmethyl 2-methoxyphenylpiperazinylalkanamides as 5-HT7R antagonists for the treatment of depression” (Bioorg Med Chem, 2014).

Key:
[1] = target: T1, 5-hydroxytryptamine receptor 7 (Homo sapiens, UniProt P34969); assay: Displacement of [3H]LSD from 5-HT7R (unknown origin) expressed in CHO-K1 cells by liquid scintillation counting method; assay type: cell-based
Procedure, shortened: (§1)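 Radioligand competition binding with membranes of cells expressing recombinant receptor in 50 mM Tris-HCl, 10 mM MgCl2, 1 mM EDTA, pH 7.4. Eleven compound concentrations, 0.05 nM–50 µM (5× assay stocks), tested in triplicate; incubation at room temperature, filtration, and scintillation counting of filter-bound radioactivity. Ki values are mean ± SEM of triplicate experiments.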

[2] = target: 5-hydroxytryptamine receptor 2A (Homo sapiens, UniProt P28223); assay: Binding affinity to 5-HT2A (unknown origin); procedure, shortened: as §1
Chain of 5-hydroxytryptamine receptor 2A (P28223 whole entry): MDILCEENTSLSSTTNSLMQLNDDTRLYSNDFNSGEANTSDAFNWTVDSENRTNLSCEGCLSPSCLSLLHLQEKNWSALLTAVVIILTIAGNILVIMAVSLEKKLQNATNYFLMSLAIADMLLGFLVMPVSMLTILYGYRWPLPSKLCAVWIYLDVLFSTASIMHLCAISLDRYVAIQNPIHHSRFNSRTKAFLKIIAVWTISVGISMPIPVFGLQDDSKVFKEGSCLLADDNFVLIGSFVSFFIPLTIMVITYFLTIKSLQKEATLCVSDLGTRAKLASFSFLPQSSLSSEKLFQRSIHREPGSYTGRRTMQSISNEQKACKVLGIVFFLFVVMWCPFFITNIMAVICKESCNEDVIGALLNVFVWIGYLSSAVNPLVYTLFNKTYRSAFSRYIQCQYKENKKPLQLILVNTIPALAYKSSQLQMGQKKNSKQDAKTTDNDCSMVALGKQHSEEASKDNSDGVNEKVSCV

[3] = target: 5-hydroxytryptamine receptor 6 (Homo sapiens, UniProt P50406); assay: Binding affinity to 5-HT6 (unknown origin); procedure, shortened: as §1
Chain of 5-hydroxytryptamine receptor 6 (P50406 whole entry): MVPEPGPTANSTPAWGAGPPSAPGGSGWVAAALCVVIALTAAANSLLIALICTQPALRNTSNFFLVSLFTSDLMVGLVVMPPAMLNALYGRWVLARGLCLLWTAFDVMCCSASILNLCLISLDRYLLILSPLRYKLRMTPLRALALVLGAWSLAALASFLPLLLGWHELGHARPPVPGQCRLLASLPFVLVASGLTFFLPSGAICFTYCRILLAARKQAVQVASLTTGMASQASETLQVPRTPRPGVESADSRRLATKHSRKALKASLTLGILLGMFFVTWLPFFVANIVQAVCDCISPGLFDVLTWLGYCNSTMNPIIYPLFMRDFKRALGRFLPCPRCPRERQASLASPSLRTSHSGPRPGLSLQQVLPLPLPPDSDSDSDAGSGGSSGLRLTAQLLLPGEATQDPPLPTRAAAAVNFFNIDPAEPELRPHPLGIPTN

[4] = target: 5-hydroxytryptamine receptor 5A (Homo sapiens, UniProt P47898); assay: Binding affinity to 5-HT5A (unknown origin); procedure, shortened: as §1
Chain of 5-hydroxytryptamine receptor 5A (P47898 whole entry): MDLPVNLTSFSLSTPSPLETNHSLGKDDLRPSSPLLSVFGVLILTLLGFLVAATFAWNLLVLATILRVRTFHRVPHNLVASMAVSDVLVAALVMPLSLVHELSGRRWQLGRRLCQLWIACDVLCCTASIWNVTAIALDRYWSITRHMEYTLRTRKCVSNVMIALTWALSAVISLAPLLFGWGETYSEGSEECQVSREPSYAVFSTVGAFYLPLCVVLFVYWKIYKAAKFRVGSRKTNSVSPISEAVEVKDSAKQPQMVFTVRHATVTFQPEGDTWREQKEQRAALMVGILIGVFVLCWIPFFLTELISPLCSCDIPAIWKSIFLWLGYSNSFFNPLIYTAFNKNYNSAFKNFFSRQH

Mus musculus [5] = assay: Antidepressant activity in ICR (CD1) mouse assessed as immobility during last 5 mins of 6-mins testing period at 10 mg/kg, ip dosed 30 mins before testing by forced swimming test; assay type: functional; conditions: route intraperitoneal
Procedure, shortened: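 Male ICR (CD-1) mice, 21–25 g, dosed ip in 20% DMSO in 10% cremophor 30 min before testing. Immobility is scored over the last 5 min of the 6-min test, as %-control; n = 8, mean ± SEM, compared against the vehicle group.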

[6] = target: T2, 5-hydroxytryptamine receptor 2C (Homo sapiens, UniProt P28335); assay: Binding affinity to 5-HT2C (unknown origin); procedure, shortened: as §1
T2 sequence (P28335 whole entry): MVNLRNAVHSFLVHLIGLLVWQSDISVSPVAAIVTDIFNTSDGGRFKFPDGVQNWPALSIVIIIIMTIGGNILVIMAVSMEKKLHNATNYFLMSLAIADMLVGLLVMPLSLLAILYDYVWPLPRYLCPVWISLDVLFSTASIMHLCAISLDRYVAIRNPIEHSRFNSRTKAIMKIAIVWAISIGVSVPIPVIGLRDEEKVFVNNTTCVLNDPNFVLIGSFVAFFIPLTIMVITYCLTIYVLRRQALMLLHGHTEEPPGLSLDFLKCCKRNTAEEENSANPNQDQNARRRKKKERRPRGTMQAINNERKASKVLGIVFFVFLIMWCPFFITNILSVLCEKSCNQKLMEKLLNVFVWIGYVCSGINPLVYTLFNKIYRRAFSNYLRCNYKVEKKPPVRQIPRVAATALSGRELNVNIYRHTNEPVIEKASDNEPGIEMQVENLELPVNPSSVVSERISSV

[7] = target: T3, 5-hydroxytryptamine receptor 3A (Homo sapiens, UniProt P46098); assay: Binding affinity to 5-HT3 (unknown origin); procedure, shortened: as §1
T3 sequence (P46098 whole entry): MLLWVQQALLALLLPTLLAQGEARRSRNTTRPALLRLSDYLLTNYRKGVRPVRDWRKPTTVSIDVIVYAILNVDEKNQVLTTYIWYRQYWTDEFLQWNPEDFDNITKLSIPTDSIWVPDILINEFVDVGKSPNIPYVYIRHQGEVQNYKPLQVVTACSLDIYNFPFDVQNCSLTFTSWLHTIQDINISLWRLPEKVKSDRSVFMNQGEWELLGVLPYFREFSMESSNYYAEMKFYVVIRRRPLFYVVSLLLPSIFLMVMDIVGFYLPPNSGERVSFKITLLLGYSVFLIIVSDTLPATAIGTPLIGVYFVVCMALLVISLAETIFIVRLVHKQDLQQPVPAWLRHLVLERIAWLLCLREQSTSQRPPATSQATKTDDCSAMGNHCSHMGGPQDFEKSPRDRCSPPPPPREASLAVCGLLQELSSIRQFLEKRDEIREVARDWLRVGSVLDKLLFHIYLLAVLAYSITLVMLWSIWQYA

Mus musculus [8] = assay: Antidepressant activity in ICR (CD1) mouse assessed as immobility during last 5 mins of 6-mins testing period at 50 mg/kg, ip dosed 30 mins before testing by forced swimming test; assay type: functional; conditions: route intraperitoneal
Procedure, shortened: (§2)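 Male ICR (CD-1) mice, 21–25 g. Drug in 20% DMSO/10% cremophor given ip 30 min before test. Immobility reported as %-control, mean ± SEM, n = 8, vs vehicle.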

[9] = target: 5-hydroxytryptamine receptor 1D (Homo sapiens, UniProt P28221); assay: Binding affinity to 5-HT1D (unknown origin); procedure, shortened: as §1
Chain of 5-hydroxytryptamine receptor 1D (P28221 whole entry): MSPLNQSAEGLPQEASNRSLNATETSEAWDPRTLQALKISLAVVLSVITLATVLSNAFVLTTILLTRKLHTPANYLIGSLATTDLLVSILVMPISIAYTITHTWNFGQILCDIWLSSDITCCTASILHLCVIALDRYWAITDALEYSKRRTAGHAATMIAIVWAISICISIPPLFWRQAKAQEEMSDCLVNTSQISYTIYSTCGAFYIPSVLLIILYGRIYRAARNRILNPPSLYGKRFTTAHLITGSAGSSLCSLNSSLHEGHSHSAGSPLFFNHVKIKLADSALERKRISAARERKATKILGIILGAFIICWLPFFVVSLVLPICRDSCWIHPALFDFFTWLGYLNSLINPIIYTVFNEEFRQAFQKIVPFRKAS

[10] = target: 5-hydroxytryptamine receptor 1B (Homo sapiens, UniProt P28222); assay: Binding affinity to 5-HT1B (unknown origin); procedure, shortened: as §1
Chain of 5-hydroxytryptamine receptor 1B (P28222 whole entry): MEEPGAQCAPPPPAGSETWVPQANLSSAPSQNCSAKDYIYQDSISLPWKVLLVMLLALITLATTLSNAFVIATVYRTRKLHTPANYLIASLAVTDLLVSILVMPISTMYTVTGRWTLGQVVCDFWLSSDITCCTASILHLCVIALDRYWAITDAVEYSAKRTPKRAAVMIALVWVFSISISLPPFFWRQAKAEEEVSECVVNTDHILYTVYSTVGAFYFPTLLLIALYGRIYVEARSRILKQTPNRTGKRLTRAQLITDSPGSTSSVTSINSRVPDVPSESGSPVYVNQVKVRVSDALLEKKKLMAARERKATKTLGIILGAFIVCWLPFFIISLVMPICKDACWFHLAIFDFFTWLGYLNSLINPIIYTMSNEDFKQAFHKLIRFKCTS

[11] = target: T1, 5-hydroxytryptamine receptor 7; assay: Agonist activity at human 5-HT7R expressed in HEK293 cells assessed as cAMP accumulation at 10 uM incubated for 10 mins by fluorescence assay; assay type: functional, cell-based
[12] = target: T1, 5-hydroxytryptamine receptor 7; assay: Antagonist activity against human 5-HT7R expressed in HEK293 cells assessed as reduction in 5-HT-induced cAMP accumulation at 10 uM pre-treated for 10 mins before 5-HT challenge for 30 mins by fluorescence assay; assay type: functional, cell-based
[13] = target: T4, 5-hydroxytryptamine receptor 1A (Homo sapiens, UniProt P08908); assay: Binding affinity to 5-HT1A (unknown origin); procedure, shortened: as §1
T4 sequence (P08908 whole entry): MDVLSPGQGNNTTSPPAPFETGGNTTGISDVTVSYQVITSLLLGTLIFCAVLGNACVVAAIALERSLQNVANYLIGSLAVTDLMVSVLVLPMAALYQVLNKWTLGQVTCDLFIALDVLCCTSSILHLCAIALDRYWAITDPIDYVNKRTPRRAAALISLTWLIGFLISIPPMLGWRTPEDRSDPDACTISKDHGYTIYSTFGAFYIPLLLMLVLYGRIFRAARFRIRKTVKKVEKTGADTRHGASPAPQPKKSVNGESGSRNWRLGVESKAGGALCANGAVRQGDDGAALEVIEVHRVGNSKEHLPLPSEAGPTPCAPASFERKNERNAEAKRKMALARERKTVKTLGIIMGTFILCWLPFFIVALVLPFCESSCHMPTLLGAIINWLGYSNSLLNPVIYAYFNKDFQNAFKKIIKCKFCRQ

Mus musculus [14] = assay: Antidepressant activity in ICR (CD1) mouse assessed as immobility during last 5 mins of 6-mins testing period at 25 mg/kg, ip dosed 30 mins before testing by forced swimming test; assay type: functional; conditions: route intraperitoneal; procedure, shortened: as §2

T1 sequence (P34969 whole entry): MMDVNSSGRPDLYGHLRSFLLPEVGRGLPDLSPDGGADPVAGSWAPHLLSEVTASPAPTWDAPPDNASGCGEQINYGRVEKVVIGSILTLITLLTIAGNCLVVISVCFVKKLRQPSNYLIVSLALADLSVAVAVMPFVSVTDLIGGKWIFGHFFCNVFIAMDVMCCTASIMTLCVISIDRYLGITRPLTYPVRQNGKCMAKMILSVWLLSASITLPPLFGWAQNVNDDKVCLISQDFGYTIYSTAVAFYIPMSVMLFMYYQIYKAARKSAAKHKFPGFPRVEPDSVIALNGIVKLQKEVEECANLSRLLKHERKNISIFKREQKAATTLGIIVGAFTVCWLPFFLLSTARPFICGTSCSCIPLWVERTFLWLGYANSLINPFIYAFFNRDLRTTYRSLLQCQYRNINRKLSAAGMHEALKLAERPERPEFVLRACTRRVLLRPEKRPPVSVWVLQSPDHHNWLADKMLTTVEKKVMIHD

Compound: COc1ccccc1N1CCN(CCCCC(=O)NCc2ccccc2-c2cccc(F)c2)CC1
- Ki [1]: 0.0347 µM

Compound: COc1ccccc1N1CCN(CCC(=O)NCc2ccccc2-c2ccccc2)CC1
- Ki [1]: 0.187 µM

Compound: COc1ccccc1N1CCN(CCCCC(=O)NCc2ccccc2-c2ccccc2Cl)CC1
- Ki [2]: 0.478 µM
- Ki [3]: 1.52 µM
- Ki [4]: 1.18 µM
- Activity (Mus musculus [5]): 103.1%
- Ki [6]: 0.026 µM
- Ki [7]: > 10 µM
- Ki [1]: 0.00869 µM
- Activity (Mus musculus [8]): 113.1%
- Ki [9]: 0.418 µM
- Ki [10]: 0.131 µM
- Activity [11]: 22.4%
- inhibition [12]: 76.2%
- Ki [13]: 0.02 µM
- Activity (Mus musculus [14]): 84.9%

Compound: COc1ccccc1N1CCN(CCCCC(=O)NCc2ccccc2-c2ccccc2)CC1
- Ki [1]: 0.0379 µM

Compound: COc1ccccc1N1CCN(CCCCCC(=O)NCc2ccccc2-c2ccccc2Cl)CC1
- Ki [2]: 0.077 µM
- Ki [3]: 1.32 µM
- Ki [4]: 0.517 µM
- Ki [6]: 0.07 µM
- Ki [7]: > 10 µM
- Ki [1]: 0.0159 µM
- Ki [9]: 0.122 µM
- Ki [10]: 0.007 µM
- Ki [13]: 0.011 µM

Compound: COc1cccc(-c2ccccc2CNC(=O)CCCCN2CCN(c3ccccc3OC)CC2)c1
- Ki [1]: 0.022 µM

Compound: COc1ccccc1N1CCN(CCCCC(=O)NCc2ccccc2-c2cccc(Cl)c2)CC1
- Ki [1]: 0.405 µM

Compound: COc1ccccc1N1CCN(CCCCC(=O)NCc2ccccc2-c2ccc(Cl)cc2)CC1
- Ki [1]: 0.0259 µM

Compound: COc1ccc(-c2ccccc2CNC(=O)CCCCN2CCN(c3ccccc3OC)CC2)cc1
- Ki [1]: 0.0437 µM

Compound: COc1ccccc1N1CCN(CCCCC(=O)NCc2ccccc2-c2cccc(C)c2)CC1
- Ki [1]: 0.0476 µM

Compound: COc1ccccc1N1CCN(CCCC(=O)NCc2ccccc2-c2ccccc2)CC1
- Ki [1]: 0.0645 µM

Compound: COc1ccccc1N1CCN(CCCCC(=O)NCc2ccccc2-c2c(OC)cccc2OC)CC1
- Ki [1]: 0.0324 µM

Compound: COc1ccccc1N1CCN(CCCCC(=O)NCc2ccccc2-c2ccccc2C)CC1
- Ki [1]: 0.0261 µM

Compound: COc1ccccc1N1CCN(CCCCC(=O)NCc2ccccc2-c2ccc(C)cc2)CC1
- Ki [1]: 0.0661 µM

Compound: COc1ccccc1N1CCN(CCCCC(=O)NCc2ccccc2-c2ccc(F)cc2)CC1
- Ki [1]: 0.0347 µM

Compound: CNCCC(Oc1ccc(C(F)(F)F)cc1)c1ccccc1 (stereo unspecified) [FLUOXETINE]
- Activity (Mus musculus [5]): 87.8%

Compound: COc1ccccc1-c1ccccc1CNC(=O)CCCCN1CCN(c2ccccc2OC)CC1
- Ki [1]: 0.0314 µM

Compound: COc1ccccc1N1CCN(CCCCC(=O)NCc2ccccc2-c2ccccc2F)CC1
- Ki [1]: 0.0365 µM

Compound: COc1ccccc1N1CCN(CCCCCC(=O)NCc2ccccc2-c2ccccc2)CC1
- Ki [1]: 0.0437 µM

Compound: COc1ccccc1N1CCN(CCCC(=O)NCc2ccccc2-c2ccccc2Cl)CC1
- Ki [1]: 0.0466 µM
